The values that follow come from ChEMBL document CHEMBL1125131, “Long-acting dihydropyridine calcium antagonists. 4. Synthesis and structure-activity relationships for a series of basic and nonbasic derivatives of 2-[(2-aminoethoxy)methyl]-1,4-dihydropyridine calcium antagonists” (J Med Chem, 1990).

One data set is filed under the species Rattus norvegicus. The experiment in a line: Concentration required to block [Ca2+] induced contraction of K+ depolarized rat aorta by 50%. It counts as functional.
A further data set is filed under the species Cavia porcellus. Kind of data set: Negative logarithm of the concentration required to depress contraction in the Langendorff perfused guinea pig heart by 25%. It counts as functional.
The nature of data set [1]: Selectivity index, inhibition of [Ca2+] induced contraction of K+ depolarized rat aorta (IC50) to inhibition of contraction of guinea pig heart (IC25). It counts as functional, Cavia porcellus.
The species named for data set [2] is Canis familiaris. The experiment in a line: Duration of time taken for the compound for % decrease in coronary vasodilator activity. It counts as functional, Canis lupus familiaris. The essentials: (§1)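 Anesthetized beagle dogs were catheterized to record blood pressure and left ventricular pressure and to give compound intravenously, as one single dose for duration of action. Coronary blood flow was measured by hydrogen clearance with platinum electrodes in the coronary sinus and femoral artery, and cardiac output by thermodilution. Coronary vascular resistance was derived from these measurements.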

The subject of data set [3] is Canis familiaris. Kind of data set: The compound was tested for % decrease in coronary vasodilator activity in anesthetized dogs following intravenous administration. It is filed as functional, Canis lupus familiaris. The essentials:
as §1

In data set [4] the test system is Canis familiaris. The experiment in a line: Percent decrease in coronary vasodilator activity in anesthetized dogs following intravenous administration was determined. It is filed as functional, Canis lupus familiaris. Summed up: as §1
Data set [5] is filed under the species Canis familiaris. Kind of data set: Duration of time taken for percent decrease in coronary vasodilator activity. It is filed as functional, Canis lupus familiaris. Summed up: as §1
Data set [6] is described as follows: Volume of distribution in dog after intravenous administration. It counts as ADME, organism-based, Canis lupus familiaris. The note with it: in vivo, read-out: Volume of distribution.
Data set [7] is described as follows: Plasma clearance in dogs after intravenous administration. It is filed as ADME, organism-based, Canis lupus familiaris. The note with it: dog.
Data set [8] can be described thus: Plasma half-life in dog after intravenous administration. It is filed as ADME, organism-based, Canis lupus familiaris.

SMILES strings stand for the structures. Some results are limits rather than exact numbers.

As usually defined, the IC50 is the point on the concentration scale where inhibition reaches its midpoint. Broadly, the clearance is the rate of elimination divided by the concentration. A higher clearance goes with efficient removal. One may read the half-life as how long it takes for the measured level to halve.

`CCO/C(O)=C1\C(COCCNC(=O)c2cccnc2)=NC(C)=C(C(=O)OC)C1c1ccccc1Cl` (stereo not given) had an IC50 in the data set filed under Rattus norvegicus of 15.8 nM. For the same compound, the pIC25 in the data set listed under Cavia porcellus stood at 7.6. The Selectivity index in data set [1] was found to be 1.6.

Compound `CCO/C(O)=C1\C(COCCN(C)/C(=N/C)NC#N)=NC(C)=C(C(=O)OC)C1c1ccccc1Cl` (stereo not given) showed an IC50 in the data set filed under Rattus norvegicus of 25.1 nM. Besides, the pIC25 in the data set listed under Cavia porcellus was 6.6. The same compound came in with a Selectivity index in [1] of 10.

In turn, `CCO/C(O)=C1\C(COCCNCC(=O)NCCN)=NC(C)=C(C(=O)OC)C1c1ccccc1Cl` (stereo not given) had an IC50 in the data set listed under Rattus norvegicus of 100 nM. In the data set listed under Cavia porcellus, this compound had a pIC25 of 7. In addition, the Selectivity index in [1] came to 1.

Take `CCO/C(O)=C1\C(COCC/N=C(\NC#N)NCCN(C)C)=NC(C)=C(C(=O)OC)C1c1ccccc1Cl` (stereo not given): in the data set filed under Rattus norvegicus, the IC50 is 50.1 nM. In the data set filed under Cavia porcellus, this compound had a pIC25 of 6.8. This compound also gave a Selectivity index in data set [1] of 3.

For the compound `CCO/C(O)=C1\C(COCCNC(=O)c2cnccn2)=NC(C)=C(C(=O)OC)C1c1ccccc1Cl` (stereo not given), in the data set filed under Rattus norvegicus, the IC50 is 39.8 nM. Besides, the pIC25 in the data set filed under Cavia porcellus was found to be 7.5. The same compound had a Selectivity index in data set [1] of 0.8.

Compound `CCO/C(O)=C1\C(COCCNS(N)(=O)=O)=NC(C)=C(C(=O)OC)C1c1ccccc1Cl` (stereo not given) showed an IC50 in the data set listed under Rattus norvegicus of 7.94 nM. The compound further gave a pIC25 in the data set filed under Cavia porcellus of 7.1. Moreover, the Selectivity index in data set [1] is listed as 10.

In the data set listed under Rattus norvegicus, `CCO/C(O)=C1\C(COCCNC(=O)c2ccc(O)nc2)=NC(C)=C(C(=O)OC)C1c1ccccc1Cl` (stereo not given) gave an IC50 of 6.31 nM. In the data set filed under Cavia porcellus, the pIC25 worked out at 7. Further, the Selectivity index in [1] amounted to 16.

In turn, `CCO/C(O)=C1\C(COCCNC(C)=O)=NC(C)=C(C(=O)OC)C1c1ccccc1Cl` (stereo not given) showed an IC50 in the data set filed under Rattus norvegicus of 15.8 nM. For the same compound, the pIC25 in the data set filed under Cavia porcellus stood at 7.6. The compound also showed a Selectivity index in [1] of 1.6.

In the data set filed under Rattus norvegicus, `CCO/C(O)=C1\C(COCCNCC(=O)NC)=NC(C)=C(C(=O)OC)C1c1ccccc1Cl` (stereo not given) had an IC50 of 25.1 nM. In the data set listed under Cavia porcellus, the pIC25 is on record as 6.9. Also, in data set [1], the Selectivity index is reported as 5.

Take `CCO/C(O)=C1\C(COCCNCC(=O)NCCOC)=NC(C)=C(C(=O)OC)C1c1ccccc1Cl` (stereo not given): the midpoint of inhibition in the data set listed under Rattus norvegicus, the IC50, lay at 5.01 nM. The compound further showed a pIC25 in the data set filed under Cavia porcellus of 7.5. For the same compound, the Selectivity index in data set [1] is 6.

In the data set listed under Rattus norvegicus, `CCO/C(O)=C1\C(COCCNC(C)(C)C(N)=O)=NC(C)=C(C(=O)OC)C1c1ccccc1Cl` (stereo not given) gave an IC50 of 3.16 nM. For the same compound, the pIC25 in the data set listed under Cavia porcellus came to 7.6. This compound came in with a Duration of action in the data set filed under Canis familiaris [2] of 210 min. In data set [1], the Selectivity index worked out at 8. Besides, the Decrease in the data set with Canis familiaris [3] worked out at 85%.

In turn, `CCOC(=O)CNC(=O)NCCOCC1=C(C(=O)OCC)C(c2ccccc2Cl)/C(=C(\O)OC)C(C)=N1` (stereo not given) showed an IC50 in the data set listed under Rattus norvegicus of 10 nM. For the same compound, the pIC25 in the data set filed under Cavia porcellus came to 7. In addition, in the data set filed under Canis familiaris [2], the Duration of action was determined as 15 min. Further, the Selectivity index in [1] turned out to be 10. In the data set on Canis familiaris [3], the Decrease was found to be 61%.

For `CCO/C(O)=C1\C(COCCNC(=O)Nc2ccnc(O)n2)=NC(C)=C(C(=O)OC)C1c1ccccc1Cl` (stereo not given), the midpoint of inhibition in the data set filed under Rattus norvegicus, the IC50, lay at 158 nM. The compound further had a pIC25 in the data set filed under Cavia porcellus of 7.7. This compound displayed a Selectivity index in [1] of 0.1.

For the compound `CCO/C(O)=C1\C(COCCNC(=O)NCCN)=NC(C)=C(C(=O)OC)C1c1ccccc1Cl.O=C(O)/C=C\C(=O)O` (stereo not given), the midpoint of inhibition in the data set filed under Rattus norvegicus, the IC50, lay at 50.1 nM. The compound further yielded a pIC25 in the data set listed under Cavia porcellus of 7.1. The compound also had a Selectivity index in data set [1] of 1.6.

In the data set listed under Rattus norvegicus, `CCO/C(O)=C1\C(COCCNC(C)C(N)=O)=NC(C)=C(C(=O)OC)C1c1ccccc1Cl` (stereo not given) gave an IC50 of 10 nM. Moreover, in the data set listed under Cavia porcellus, the pIC25 amounted to 7.2. For the same compound, the Duration of action in the data set filed under Canis familiaris [2] was 150 min. Also, in data set [1], the Selectivity index is 6. This compound gave a Decrease with Canis familiaris [3] of 73%.

As to `CCO/C(O)=C1\C(COCCN(C)C(=O)NC)=NC(C)=C(C(=O)OC)C1c1ccccc1Cl` (stereo not given), the IC50 in the data set filed under Rattus norvegicus was 20 nM. Also, the pIC25 in the data set filed under Cavia porcellus is reported as 7. This compound also came in with a Decrease with Canis familiaris [4] of 68%. In data set [1], the Selectivity index was 5. Moreover, the Duration of action in the data set filed under Canis familiaris [5] is 15 min.

For `CCO/C(O)=C1\C(COCCNC(=O)NC)=NC(C)=C(C(=O)OC)C1c1ccccc1Cl` (stereo not given), the half-maximal inhibitory concentration (IC50) in the data set filed under Rattus norvegicus was 3.16 nM. The compound also returned a pIC25 in the data set listed under Cavia porcellus of 7.6. Besides, in [1], the Selectivity index came to 13.

As for `CCO/C(O)=C1\C(COCCN(CC(N)=O)CC(N)=O)=NC(C)=C(C(=O)OC)C1c1ccccc1Cl` (stereo not given), half-maximal inhibition in the data set listed under Rattus norvegicus (IC50) required 63.1 nM. In addition, the pIC25 in the data set filed under Cavia porcellus was 6. Further, the Selectivity index in [1] was found to be 16.

`CCO/C(O)=C1\C(COCCNC(=O)NCCN2CCNC2=O)=NC(C)=C(C(=O)OC)C1c1ccccc1Cl` (stereo not given) gave an IC50 in the data set listed under Rattus norvegicus of 15.8 nM. Moreover, in the data set filed under Cavia porcellus, the pIC25 worked out at 6.2. Further, the Selectivity index in [1] came out at 40.

In the case of `CCO/C(O)=C1\C(COCC/N=C(/NC)NC#N)=NC(C)=C(C(=O)OC)C1c1ccccc1Cl` (stereo not given), in the data set filed under Rattus norvegicus, the concentration for half-maximal inhibition (IC50) is 6.31 nM. Besides, in the data set listed under Cavia porcellus, the pIC25 came out at 7.5. In addition, the Selectivity index in data set [1] is 5.

Turning to `CCO/C(O)=C1\C(COCCNCC(N)=O)=NC(C)=C(C(=O)OC)C1c1ccccc1Cl` (stereo not given), the Vd in data set [6] stood at 3 L/kg. This compound also had an IC50 in the data set listed under Rattus norvegicus of 3.98 nM. In data set [7], this compound had a clearance of 7 mL/min/kg. In the data set listed under Cavia porcellus, this compound yielded a pIC25 of 7.1. The same compound had a half-life in [8] of 4.7 h. In the data set listed under Canis familiaris [2], this compound had a Duration of action greater than 300 min. The Selectivity index in [1] is 20. The Decrease with Canis familiaris [3] came to 88%.

As to `CCO/C(O)=C1\C(COCCNC(=O)NCC(N)=O)=NC(C)=C(C(=O)OC)C1c1ccccc1Cl` (stereo not given), in the data set filed under Rattus norvegicus, the IC50 is 20 nM. This compound registered a pIC25 in the data set filed under Cavia porcellus of 6.4. The Selectivity index in [1] came to 20.

In the data set filed under Rattus norvegicus, `CCO/C(O)=C1\C(COCCN(C)S(N)(=O)=O)=NC(C)=C(C(=O)OC)C1c1ccccc1Cl` (stereo not given) gave an IC50 of 25.1 nM. In addition, in the data set filed under Cavia porcellus, the pIC25 is on record as 6.7. In data set [1], the Selectivity index came to 8.

For `COC(=O)C1=C(C)NC(C)=C(C(=O)OC)C1c1ccccc1[N+](=O)[O-]` [NIFEDIPINE], the pIC25 in the data set listed under Cavia porcellus was determined as 7.5. The compound also had a Duration of action in the data set listed under Canis familiaris [2] of 36 min. The Decrease in the data set on Canis familiaris [3] turned out to be 77%.
